ChEMBL document CHEMBL3804761, “Synthesis of a stable and orally bioavailable englerin analogue” (Bioorg Med Chem Lett, 2016)

Columns and labels:
Type in all cases: functional
[1] = Growth inhibition of human SF268 cells assessed as cell growth at 10 uM incubated for 48 hrs by sulforhodamine B assay relative to control; details: SF-268, 48 h, read-out: Activity
Procedure, shortened: (§1)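 Run in the standard NCI 60-cell-line screen. Cells were exposed to drug for two days, and the read-out was sulforhodamine B staining. Compound was tested at a single final concentration of 10 µM in every line, and results are reported as growth percent.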

MCF7 [2] = assay: Growth inhibition of human MCF7 cells incubated for 48 hrs by sulforhodamine B assay; details: MCF7, 48 h; for CC50: read-out: pLC50 (the source's name) (converted); for TGI: read-out: pTGI (converted)
Procedure, shortened: (§2)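 NCI 60-cell-line panel, standard protocol. Cells exposed to compound for two days, growth read by sulforhodamine B staining. Tested at five 10-fold dilutions, top concentration 100 µM, to give dose-response curves.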

CCRF-CEM = assay: Growth inhibition of human CCRF-CEM cells assessed as cell growth at 10 uM incubated for 48 hrs by sulforhodamine B assay relative to control; details: read-out: Activity
Procedure, shortened: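 Single-dose screen in the NCI 60-cell-line panel at one final concentration of 10 µM. Two-day drug exposure with a sulforhodamine B endpoint. Values are growth percent for each cell line.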

[3] = Growth inhibition of human OVCAR5 cells incubated for 48 hrs by sulforhodamine B assay; details: OVCAR-5, 48 h; for TGI: read-out: pTGI (converted); procedure, shortened: as §2
[4] = Growth inhibition of human SF268 cells incubated for 48 hrs by sulforhodamine B assay; details: SF-268, 48 h; for TGI: read-out: pTGI (converted); procedure, shortened: as §2
T47D = assay: Growth inhibition of human T47D cells incubated for 48 hrs by sulforhodamine B assay; details: for CC50: read-out: pLC50 (the source's name) (converted); for TGI: read-out: pTGI (converted)
Procedure, shortened: (§3)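 Tested in the standard NCI 60-cell-line protocol with two-day drug exposure and a sulforhodamine B endpoint. Compounds were first screened at a single final concentration of 10 µM, reported as growth percent. They were then run as five 10-fold dilutions starting from a high concentration of 100 µM to give dose-response curves.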

[5] = Growth inhibition of human Hs 578T cells assessed as cell growth at 10 uM incubated for 48 hrs by sulforhodamine B assay relative to control; details: read-out: Activity
[6] = Growth inhibition of human UACC257 cells incubated for 48 hrs by sulforhodamine B assay; details: UACC-257, 48 h; for CC50: read-out: pLC50 (the source's name) (converted); for TGI: read-out: pTGI (converted); procedure, shortened: as §3
[7] = Growth inhibition of human PC3 cells assessed as cell growth at 10 uM incubated for 48 hrs by sulforhodamine B assay relative to control; details: PC-3, 48 h, read-out: Activity; procedure, shortened: as §1
[8] = Growth inhibition of human HCT15 cells assessed as cell growth at 10 uM incubated for 48 hrs by sulforhodamine B assay relative to control; details: HCT-15, 48 h, read-out: Activity; procedure, shortened: as §1
786-0 = assay: Growth inhibition of human 786-0 cells assessed as cell growth at 10 uM incubated for 48 hrs by sulforhodamine B assay relative to control; details: 786-0, 48 h, read-out: Activity; procedure, shortened: as §1
[9] = Growth inhibition of human HCT116 cells assessed as cell growth at 10 uM incubated for 48 hrs by sulforhodamine B assay relative to control; details: HCT-116, 48 h, read-out: Activity; procedure, shortened: as §1
MCF7 [10] = assay: Growth inhibition of human MCF7 cells assessed as cell growth at 10 uM incubated for 48 hrs by sulforhodamine B assay relative to control; details: MCF7, 48 h, read-out: Activity; procedure, shortened: as §1
[11] = Growth inhibition of human SF295 cells assessed as cell growth at 10 uM incubated for 48 hrs by sulforhodamine B assay relative to control; details: SF-295, 48 h, read-out: Activity; procedure, shortened: as §1
NCI-H23 = assay: Growth inhibition of human NCI-H23 cells assessed as cell growth at 10 uM incubated for 48 hrs by sulforhodamine B assay relative to control; details: NCI-H23, 48 h, read-out: Activity; procedure, shortened: as §1
Malme-3M = assay: Growth inhibition of human MALME-3M cells incubated for 48 hrs by sulforhodamine B assay; details: for TGI: read-out: pTGI (converted); procedure, shortened: as §2
KM12 = assay: Growth inhibition of human KM12 cells assessed as cell growth at 10 uM incubated for 48 hrs by sulforhodamine B assay relative to control; details: KM12, 48 h, read-out: Activity; procedure, shortened: as §1
[12] = Growth inhibition of human OVCAR5 cells assessed as cell growth at 10 uM incubated for 48 hrs by sulforhodamine B assay relative to control; details: OVCAR-5, 48 h, read-out: Activity; procedure, shortened: as §1
U-251 = assay: Growth inhibition of human U251 cells assessed as cell growth at 10 uM incubated for 48 hrs by sulforhodamine B assay relative to control; details: U-251, 48 h, read-out: Activity
Procedure, shortened: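 NCI 60-cell line standard protocol, one-dose screen: single final concentration 10 µM, 2-day drug exposure, sulforhodamine B (SRB) endpoint; read-out is growth percent relative to untreated control.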

[13] = Growth inhibition of human SW620 cells assessed as cell growth at 10 uM incubated for 48 hrs by sulforhodamine B assay relative to control; details: SW-620, 48 h, read-out: Activity; procedure, shortened: as §1
[14] = Growth inhibition of human OVCAR3 cells incubated for 48 hrs by sulforhodamine B assay; details: OVCAR-3, 48 h; for TGI: read-out: pTGI (converted); procedure, shortened: as §2
MDA-MB-435 = assay: Growth inhibition of human MDA-MB-435 cells incubated for 48 hrs by sulforhodamine B assay; details: MDA-MB-435, 48 h; for TGI: read-out: pTGI (converted); procedure, shortened: as §2
[15] = Growth inhibition of human SF539 cells incubated for 48 hrs by sulforhodamine B assay; details: SF-539, 48 h; for TGI: read-out: pTGI (converted); procedure, shortened: as §2
[16] = Growth inhibition of human Hs 578T cells incubated for 48 hrs by sulforhodamine B assay; details: for CC50: read-out: pLC50 (the source's name) (converted); for TGI: read-out: pTGI (converted)
SN12C = assay: Growth inhibition of human SN12C cells incubated for 48 hrs by sulforhodamine B assay; details: for CC50: read-out: pLC50 (the source's name) (converted); for TGI: read-out: pTGI (converted); procedure, shortened: as §3
[17] = Growth inhibition of human SF295 cells incubated for 48 hrs by sulforhodamine B assay; details: SF-295, 48 h; for TGI: read-out: pTGI (converted); procedure, shortened: as §2
[18] = Growth inhibition of human LOXIMVI cells incubated for 48 hrs by sulforhodamine B assay; details: LOX IMVI; for TGI: read-out: pTGI (converted); procedure, shortened: as §2
[19] = Growth inhibition of human DU145 cells incubated for 48 hrs by sulforhodamine B assay; details: DU-145, 48 h; for CC50: read-out: pLC50 (the source's name) (converted); for TGI: read-out: pTGI (converted); procedure, shortened: as §2
[20] = Growth inhibition of human IGROV1 cells assessed as cell growth at 10 uM incubated for 48 hrs by sulforhodamine B assay relative to control; details: IGROV-1, 48 h, read-out: Activity; procedure, shortened: as §1

Compound `C/C(=C\C(=O)O[C@H]1[C@@H]2[C@H](C)CC[C@H]2[C@]2(C)O[C@@]1(C(C)C)C[C@H]2NC(=O)CO)c1ccccc1` has a growth at 10 µM [1] of 106%, a GI50 (MCF7 [2]) of 27.5 µM and a CC50 (MCF7 [2]) of over 100 µM. The TGI (MCF7 [2]) was over 100 µM, the growth at 10 µM (CCRF-CEM) was 94.1% and the GI50 [3] was 70.8 µM. For the same compound, the LC50 [3] was over 100 µM, the TGI [3] was over 100 µM and the GI50 [4] was 26.9 µM. For the same compound, the LC50 (lethal concentration, 50% net cell kill) [4] was over 100 µM, the TGI [4] was over 100 µM and the GI50 (T47D) was 20.4 µM. The CC50 (T47D) was over 100 µM, the TGI (T47D) was over 100 µM and the growth at 10 µM [5] was -8.92%. The GI50 [6] was 34.7 µM, the CC50 [6] was over 100 µM and the TGI [6] was over 100 µM. The growth at 10 µM [7] was 83.1%, the growth at 10 µM [8] was 100% and the growth at 10 µM (786-0) was 93.5%. The growth at 10 µM [9] was 101%, the growth at 10 µM (MCF7 [10]) was 89.7% and the growth at 10 µM [11] was 97.8%. For the same compound, the growth at 10 µM (NCI-H23) was 97.7%, the GI50 (Malme-3M) was 26.3 µM and the LC50 (Malme-3M) was over 100 µM. It also gave a TGI (Malme-3M) of over 100 µM, a growth at 10 µM (KM12) of 112% and a growth at 10 µM [12] of 119%. For the same compound, the growth at 10 µM (U-251) was 91.8%, the growth at 10 µM [13] was 103% and the GI50 [14] was 32.4 µM. For the same compound, the LC50 [14] was over 100 µM, the TGI [14] was 93.3 µM and the GI50 (MDA-MB-435) was 33.9 µM. The LC50 (MDA-MB-435) was over 100 µM, the TGI (MDA-MB-435) was over 100 µM and the GI50 [15] was 49 µM. The LC50 [15] was over 100 µM, the TGI [15] was over 100 µM and the GI50 ([16]; read-out: GI50) was 2.24 µM. The GI50 ([16]; read-out: pGI50 (converted)) was 2.24 µM, the CC50 [16] was over 100 µM and the TGI [16] was 6.92 µM. It also gave a GI50 (SN12C) of 11.5 µM, a CC50 (SN12C) of over 100 µM and a TGI (SN12C) of 66.1 µM. For the same compound, the GI50 [17] was 36.3 µM, the LC50 (concentration causing 50% net cell kill) [17] was over 100 µM and the TGI [17] was over 100 µM. It also gave a GI50 [18] of 27.5 µM, an LC50 [18] of over 100 µM and a TGI [18] of over 100 µM. It also gave a GI50 [19] of 60.3 µM, a CC50 [19] of over 100 µM and a TGI [19] of over 100 µM. The growth at 10 µM [20] was 104%.

In the case of `CC(C)[C@@]12C[C@@H](NC(=O)CO)[C@@](C)(O1)[C@@H]1CC[C@@H](C)[C@H]1[C@@H]2OC(=O)/C=C/C1CCCCC1`, the growth at 10 µM [1] was 106%, the GI50 (MCF7 [2]) was over 44.7 µM and the CC50 (MCF7 [2]) was over 44.7 µM. For the same compound, the TGI (MCF7 [2]) was over 44.7 µM, the growth at 10 µM (CCRF-CEM) was 128% and the GI50 [3] was over 44.7 µM. For the same compound, the LC50 [3] was over 44.7 µM, the TGI [3] was over 44.7 µM and the GI50 [4] was over 44.7 µM. For the same compound, the LC50 (lethal concentration, 50% net cell kill) [4] was over 44.7 µM, the TGI [4] was over 44.7 µM and the GI50 (T47D) was over 44.7 µM. The CC50 (T47D) was over 44.7 µM, the TGI (T47D) was over 44.7 µM and the growth at 10 µM [5] was 73%. For the same compound, the GI50 [6] was over 44.7 µM, the CC50 [6] was over 44.7 µM and the TGI [6] was over 44.7 µM. The growth at 10 µM [7] was 106%, the growth at 10 µM [8] was 102% and the growth at 10 µM (786-0) was 100%. For the same compound, the growth at 10 µM [9] was 103%, the growth at 10 µM (MCF7 [10]) was 94% and the growth at 10 µM [11] was 86.3%. For the same compound, the growth at 10 µM (NCI-H23) was 99.4%, the GI50 (Malme-3M) was over 44.7 µM and the LC50 (Malme-3M) was over 44.7 µM. The TGI (Malme-3M) was over 44.7 µM, the growth at 10 µM (KM12) was 104% and the growth at 10 µM [12] was 92.6%. The growth at 10 µM (U-251) was 98.1%, the growth at 10 µM [13] was 102% and the GI50 [14] was over 44.7 µM. The LC50 [14] was over 44.7 µM, the TGI [14] was over 44.7 µM and the GI50 (MDA-MB-435) was over 44.7 µM. The LC50 (MDA-MB-435) was over 44.7 µM, the TGI (MDA-MB-435) was over 44.7 µM and the GI50 [15] was over 44.7 µM. It also gave an LC50 [15] of over 44.7 µM, a TGI [15] of over 44.7 µM and a GI50 ([16]; read-out: GI50) of 6.17 µM. For the same compound, the GI50 ([16]; read-out: pGI50 (converted)) was 6.17 µM, the CC50 [16] was over 44.7 µM and the TGI [16] was 18.6 µM. It also gave a GI50 (SN12C) of over 44.7 µM, a CC50 (SN12C) of over 44.7 µM and a TGI (SN12C) of over 44.7 µM. For the same compound, the GI50 [17] was over 44.7 µM, the LC50 (concentration causing 50% net cell kill) [17] was over 44.7 µM and the TGI [17] was over 44.7 µM. For the same compound, the GI50 [18] was over 44.7 µM, the LC50 [18] was over 44.7 µM and the TGI [18] was over 44.7 µM. For the same compound, the GI50 [19] was over 44.7 µM, the CC50 [19] was over 44.7 µM and the TGI [19] was over 44.7 µM. The growth at 10 µM [20] was 103%.
